Bioassay records (PubChem BioAssay)
NPY2 pot ag: NPY-Y2 potentiators or agonists, primary screen, cell-based. activation, % at 3.6 µM. actives 0.45% (n = 220,000). cells expressing NPY-Y2, potentiator/agonist read-out. AID 1359, 2008; in the data active = activation above about 27%;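 note: cells stimulated with NPY near EC25 plus isoproterenol at EC100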
NPY Y2 blocker: NPY-Y2 receptor antagonists, primary screen, cell-based | actives 0.99% (n = 140,000) | inhibition, % at 2.7 µM | AID 793, 2007 | NPY-Y2 expressing cells, antagonist mode | Neuropeptide Y receptor type 2 (Homo sapiens), P49146; in the data active = inhibition above about 17%
NPY Y1 blocker: NPY-Y1 receptor antagonists, primary screen, cell-based. AID 1040, 2008. inhibition, % at 3.6 µM. HEK293-CNG Y1 cells, membrane potential fluorescence; NPY at EC95, then isoproterenol. actives 1% (n = 200,000). Neuropeptide Y receptor type 1 (Homo sapiens), P25929;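 active = inhibition above the campaign mean inhibition of all tested compounds plus 3 SD, cut at about 20% in these data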
Target sequence (P25929 whole entry, looked up): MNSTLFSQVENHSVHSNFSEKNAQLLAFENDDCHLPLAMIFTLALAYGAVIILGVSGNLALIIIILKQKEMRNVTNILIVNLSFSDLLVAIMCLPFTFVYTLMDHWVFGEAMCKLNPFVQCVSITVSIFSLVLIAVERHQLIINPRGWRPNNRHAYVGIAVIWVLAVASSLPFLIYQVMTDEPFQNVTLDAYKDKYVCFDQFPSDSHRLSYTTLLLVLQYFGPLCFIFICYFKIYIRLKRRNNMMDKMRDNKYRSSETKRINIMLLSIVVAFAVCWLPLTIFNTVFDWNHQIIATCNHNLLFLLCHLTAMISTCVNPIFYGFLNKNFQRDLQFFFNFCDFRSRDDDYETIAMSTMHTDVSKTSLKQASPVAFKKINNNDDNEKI
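Material: Y1- and CNG-channel-expressing HEK293 cells / Probe or stimulus: NPY 25 nM then isoproterenol 1 µM plus Ro 20-1724 25 µM / Doses: 3.6 µM single dose, DMSO 0.4% / Schedule: compound incubation 1 h at room temperature, readout 45 min post-stimulation / Signal: membrane potential fluorescence / Benchmarks: isoproterenol-only wells as full block versus NPY-plus-isoproterenol wells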
NPY1 pot ag: NPY-Y1 receptor potentiators or agonists, primary screen, cell-based; Neuropeptide Y receptor type 1 (Homo sapiens), P25929; NPY-Y1 expressing cells, potentiator/agonist activation; activation, % at 3.6 µM; actives 0.37% (n = 220,000); AID 1304, 2008; in the data active = activation above about 33%, passing the limit was not always enough;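 note: cells stimulated with NPY at EC10 then isoproterenol at EC100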
EP2 antag: human EP2 receptor antagonists, primary screen, TR-FRET cAMP, C6 glioma cells. Prostaglandin E2 receptor EP2 subtype (Homo sapiens), P43116. C6 glioma cells expressing human EP2; cells stimulated with saturating PGE2. inhibition, % at 25 µM. actives 0.52% (n = 260,000). AID 1422, 2008;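 active = percent inhibition above 40 after rounding to a whole number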;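 note: rat C6 glioma host cells with rolipram phosphodiesterase inhibitor present; the protocol text gives 20 µM as final concentration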
Target sequence (P43116 whole entry, looked up): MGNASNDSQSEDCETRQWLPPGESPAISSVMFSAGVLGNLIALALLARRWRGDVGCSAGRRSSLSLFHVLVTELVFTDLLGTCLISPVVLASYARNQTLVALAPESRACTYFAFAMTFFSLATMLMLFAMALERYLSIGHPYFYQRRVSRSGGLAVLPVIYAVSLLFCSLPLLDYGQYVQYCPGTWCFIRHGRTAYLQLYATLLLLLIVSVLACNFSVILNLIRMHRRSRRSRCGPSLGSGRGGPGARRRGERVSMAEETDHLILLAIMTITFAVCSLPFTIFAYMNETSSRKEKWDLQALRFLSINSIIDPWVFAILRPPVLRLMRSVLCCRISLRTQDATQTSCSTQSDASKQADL
EP2 modulator: EP2 receptor modulators, cAMP readout, primary screen, cell-based, HTRF cAMP, PGE2 stimulation; Prostaglandin E2 receptor EP2 subtype (Homo sapiens), P43116; EP2-expressing cells, cAMP HTRF FRET, PGE2 co-stimulation; actives 0.83% (n = 260,000); AID 940, 2007; induction, % at 25 µM;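 active = compounds whose cAMP rise, as percent of the full-agonist control response, exceeds 60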;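 note: rat C6 glioma line stably carrying human EP2 under a CMV promoter; the protocol text gives 20 µM as final concentration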
NPY1 antag ctr: NPY-Y1 receptor antagonists, selectivity check, counter-screen for NPY-Y2 antagonist project, cell-based; cell-based NPY-Y1 antagonism counterscreen; inhibition, % at 3.6 µM; actives 19% (n = 710); shares compounds with NPY Y2 blocker; AID 1256, 2008; in the data active = inhibition above about 20%;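 note: cells challenged with NPY then isoproterenol with cAMP sensed through a CNG channel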
NPY2 antag conf: NPY-Y2 receptor antagonists, retest of hits, confirmation, HEK293-CNG cells, membrane potential fluorescence, triplicate. shares compounds with NPY Y2 blocker. HEK293 NPY-Y2 CNG channel. inhibition, % at 2.8 µM. actives 32% (n = 710). AID 1257, 2008;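 active = mean inhibition of triplicate wells above the hit cutoff set in the primary screen, cut at about 17% in these data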
Hits are given with their value; ! = a repeat was not active. In the library only some 2.8% were active in any assay of this set; here they are far more common.

Results for C=C/C=C(\C=C/C)C1(CNC(=O)c2ccccc2OC)CCOCC1 ?
EP2 antag: inactive; EP2 modulator: inactive

What do the screens show for `COc1ccc2cc(-c3nc4cccc(C)n4c3NC3CCCC3)c(=O)[nH]c2c1`?
EP2 antag: inactive; EP2 modulator: inactive

What do the screens show for `COCCNC(=O)c1c[nH]c2ccc(S(=O)(=O)N3CCc4ccccc43)cc2c1=O`?
NPY2 pot ag: inactive; NPY Y1 blocker: inactive; NPY1 pot ag: inactive; EP2 antag: inactive; EP2 modulator: inactive

What do the screens show for `CCOc1ccc(C(=O)NC(=S)Nc2ccc(N3CCCCC3)cc2)cc1[N+](=O)[O-]`?
NPY2 pot ag: inactive; NPY Y2 blocker: 29.2; NPY Y1 blocker: inactive; NPY1 pot ag: inactive; EP2 antag: inactive; EP2 modulator: inactive; NPY1 antag ctr: 77.6; NPY2 antag conf: 91.1

Results for Cc1nc2ccc(F)cc2cc1C(=O)Nc1ccc(Cl)c(Cl)c1 ?
NPY2 pot ag: inactive; NPY Y2 blocker: 23; NPY Y1 blocker: inactive; NPY1 pot ag: inactive; EP2 antag: inactive; EP2 modulator: inactive; NPY1 antag ctr: inactive; NPY2 antag conf: 31

How did CCC(C)NC(=O)CSc1nnc(-c2ccoc2C)n1-c1ccc(F)cc1 (centres undefined) do in these assays?
EP2 antag: inactive; EP2 modulator: inactive

What do the screens show for `Cc1ccc(CN(CCCn2ccnc2)Cc2ccc3cccc(Cl)c3n2)o1`?
EP2 antag: inactive; EP2 modulator: inactive

How did CC1CCCC(C)N1C(=O)CSc1nnc(-c2c[nH]c3ccccc23)o1 (centres undefined) do in these assays?
NPY2 pot ag: inactive; NPY Y2 blocker: inactive; NPY Y1 blocker: inactive; NPY1 pot ag: inactive; EP2 antag: inactive; EP2 modulator: inactive

Results for Cc1cccc2cc(CN(CCCO)C(c3nnnn3C(C)(C)C)C(C)C)c(=O)[nH]c12 (centres undefined) ?
EP2 antag: inactive; EP2 modulator: inactive

How did COC(=O)c1c(-c2ccc(F)cc2)csc1NC(=O)c1ccco1 do in these assays?
NPY2 pot ag: inactive; NPY Y2 blocker: 25; NPY Y1 blocker: inactive; NPY1 pot ag: inactive; EP2 antag: inactive; EP2 modulator: inactive; NPY1 antag ctr: inactive; NPY2 antag conf: inactive

Results for Cc1ccc2cccc(NC(=S)NC(=O)c3ccccc3)c2n1 ?
NPY2 pot ag: inactive; NPY Y2 blocker: 21.8; NPY Y1 blocker: inactive; NPY1 pot ag: inactive; EP2 antag: inactive; EP2 modulator: inactive; NPY1 antag ctr: 20.4; NPY2 antag conf: 42.7

What do the screens show for `CCOCCCNC(=O)C(=O)NCC1CCCO1` (centres undefined)?
EP2 antag: inactive; EP2 modulator: inactive

How did Nn1c(CSc2nc3ccccc3o2)nnc1CSc1nc2ccccc2o1 do in these assays?
NPY2 pot ag: inactive; NPY Y2 blocker: 17; NPY Y1 blocker: inactive; NPY1 pot ag: inactive; EP2 antag: inactive; EP2 modulator: inactive; NPY1 antag ctr: inactive; NPY2 antag conf: inactive

How did CCCCC(=O)N/N=C/c1ccc(N2CCOCC2)c([N+](=O)[O-])c1 do in these assays?
NPY2 pot ag: inactive; NPY Y2 blocker: 21; NPY Y1 blocker: inactive; NPY1 pot ag: inactive; EP2 antag: inactive; EP2 modulator: inactive; NPY1 antag ctr: inactive; NPY2 antag conf: 17

How did N=c1c(C(=O)NCc2ccc3c(c2)OCO3)cc2c(=O)n3ccccc3nc2n1Cc1cccnc1 do in these assays?
NPY2 pot ag: inactive; NPY Y2 blocker: inactive; NPY Y1 blocker: inactive; NPY1 pot ag: inactive; EP2 antag: inactive; EP2 modulator: inactive

How did CCNc1ccc2noc3c2c1C(=O)c1ccccc1-3 do in these assays?
NPY2 pot ag: 49; NPY Y2 blocker: 45; NPY Y1 blocker: inactive; NPY1 pot ag: 72; EP2 antag: inactive; EP2 modulator: inactive; NPY1 antag ctr: inactive; NPY2 antag conf: inactive

How did CCc1c(C)nc(NC2CCN(C(=O)C3(c4ccccc4)CC3)CC2)[nH]c1=O do in these assays?
EP2 antag: inactive; EP2 modulator: inactive

How did CCCCc1cc(O)c(CCCC)c(O)c1 do in these assays?
NPY2 pot ag: inactive; NPY Y2 blocker: 21; NPY Y1 blocker: inactive; NPY1 pot ag: inactive; EP2 antag: inactive; EP2 modulator: inactive; NPY1 antag ctr: inactive; NPY2 antag conf: inactive

What do the screens show for `CCCn1nnc(NC(=O)C(c2ccccc2)c2ccccc2)n1`?
NPY2 pot ag: inactive; NPY Y2 blocker: inactive; NPY Y1 blocker: inactive; NPY1 pot ag: inactive; EP2 antag: inactive; EP2 modulator: inactive

How did COCCCn1c(=N)c(C(=O)NCc2ccc3c(c2)OCO3)cc2c(=O)n3ccccc3nc21 do in these assays?
NPY2 pot ag: inactive; NPY Y2 blocker: 20.0; NPY Y1 blocker: inactive; NPY1 pot ag: inactive; EP2 antag: inactive; EP2 modulator: inactive; NPY1 antag ctr: inactive; NPY2 antag conf: inactive

What do the screens show for `Cc1cc(-c2cnc(C)nc2C2CCN(C(=O)C3CCCO3)CC2)on1` (centres undefined)?
EP2 modulator: inactive

Results for COc1ccc(-c2n[nH]c3c2C(c2ccc(OC)c(OC)c2)N(c2ccccc2)C3=O)cc1 (centres undefined) ?
NPY2 pot ag: inactive; NPY Y2 blocker: 27; NPY Y1 blocker: inactive; NPY1 pot ag: inactive; EP2 antag: inactive; EP2 modulator: inactive; NPY1 antag ctr: inactive; NPY2 antag conf: 38

What do the screens show for `COc1ccc2cc3cc(C(=O)Nc4ccccc4N4CCN(C)CC4)oc3nc2c1`?
NPY2 pot ag: inactive; NPY Y2 blocker: 18; NPY Y1 blocker: inactive; NPY1 pot ag: inactive; EP2 antag: inactive; EP2 modulator: inactive; NPY1 antag ctr: inactive; NPY2 antag conf: inactive

How did C=CCOc1ccc2ccccc2c1/C=N/O do in these assays?
NPY2 pot ag: inactive; NPY Y2 blocker: 20; NPY Y1 blocker: inactive; NPY1 pot ag: inactive; EP2 antag: inactive; EP2 modulator: inactive; NPY1 antag ctr: inactive; NPY2 antag conf: inactive

What do the screens show for `COc1ccccc1OCc1nnc(SCC(=O)Nc2ccccc2Cl)n1C`?
EP2 antag: inactive; EP2 modulator: inactive

Results for CC1CCCN(C(=O)CSc2nnc(-c3c[nH]c4ccccc34)o2)C1 (centres undefined) ?
NPY2 pot ag: inactive; NPY Y2 blocker: 23; NPY Y1 blocker: inactive; NPY1 pot ag: inactive; EP2 antag: inactive; EP2 modulator: inactive; NPY1 antag ctr: inactive; NPY2 antag conf: inactive
